Source: PubChem
Apaf-1 act: activators of human Apaf-1 apoptosome, primary screen, biochemical, DEVD-Rh110 fluorescence, uHTS; Apoptotic protease-activating factor 1 (Homo sapiens), O14727; Apaf-1 apoptosome caspase-3 activation; active compounds read low; activity change, negative = activation, % at 20 µM; hit rate 0.31% among 330,000; AID 489031, 2010;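 active = activity change at or below -40% at 20 µM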
Target sequence (O14727 whole entry, looked up): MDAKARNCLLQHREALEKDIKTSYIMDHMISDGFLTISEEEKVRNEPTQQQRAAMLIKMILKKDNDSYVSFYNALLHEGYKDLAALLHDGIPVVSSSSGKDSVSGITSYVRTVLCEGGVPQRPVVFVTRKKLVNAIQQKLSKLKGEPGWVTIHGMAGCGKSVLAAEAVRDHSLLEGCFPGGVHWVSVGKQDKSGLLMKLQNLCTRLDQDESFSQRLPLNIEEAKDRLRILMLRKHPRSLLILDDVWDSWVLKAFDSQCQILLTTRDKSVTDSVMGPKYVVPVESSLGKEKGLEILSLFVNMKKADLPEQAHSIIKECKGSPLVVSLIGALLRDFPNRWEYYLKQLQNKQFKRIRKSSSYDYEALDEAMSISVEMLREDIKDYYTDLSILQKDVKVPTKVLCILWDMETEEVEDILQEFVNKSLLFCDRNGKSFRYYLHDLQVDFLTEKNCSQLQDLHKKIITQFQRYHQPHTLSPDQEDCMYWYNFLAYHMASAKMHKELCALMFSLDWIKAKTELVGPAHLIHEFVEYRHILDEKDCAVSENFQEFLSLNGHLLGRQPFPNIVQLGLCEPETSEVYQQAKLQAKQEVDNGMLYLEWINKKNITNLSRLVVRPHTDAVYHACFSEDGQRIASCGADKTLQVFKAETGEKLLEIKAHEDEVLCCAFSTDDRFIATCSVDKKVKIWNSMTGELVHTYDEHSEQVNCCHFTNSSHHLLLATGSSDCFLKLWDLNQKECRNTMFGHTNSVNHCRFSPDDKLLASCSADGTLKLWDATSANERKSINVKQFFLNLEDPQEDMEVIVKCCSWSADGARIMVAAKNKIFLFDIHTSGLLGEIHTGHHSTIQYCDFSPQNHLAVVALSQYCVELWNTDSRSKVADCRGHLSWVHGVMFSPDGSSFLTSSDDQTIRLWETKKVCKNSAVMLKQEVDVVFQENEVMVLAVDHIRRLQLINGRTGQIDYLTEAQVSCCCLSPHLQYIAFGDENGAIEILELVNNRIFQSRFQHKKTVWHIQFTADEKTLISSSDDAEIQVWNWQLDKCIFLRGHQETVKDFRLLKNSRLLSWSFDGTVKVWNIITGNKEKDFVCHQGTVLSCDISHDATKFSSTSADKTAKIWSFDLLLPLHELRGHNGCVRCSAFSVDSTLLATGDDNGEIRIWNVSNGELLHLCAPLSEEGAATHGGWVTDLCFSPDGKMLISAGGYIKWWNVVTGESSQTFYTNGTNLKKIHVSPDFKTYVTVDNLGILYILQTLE
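system = biochemical Apaf-1 apoptosome reconstitution | buffer or medium = 20 mM HEPES pH 7.5 with CHAPS, BSA | also added = dATP and cytochrome c as apoptosome triggers, (Z-DEVD)2-Rh110 substrate | incubation = 30 min compound preincubation and 50 min reaction, both room temperature | measured by = fluorescence, 540 nm emission, 480 nm excitation | read-out basis = Caspase-3 cleavage activity downstream of Apaf-1 activation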
Rh110 interf act: Rh110 fluorescence interference by putative Apaf-1 activators, confirmation, artefact control for Apaf-1 activator project, biochemical, 20 µM; shares compounds with Apaf-1 act; quenched caspase reaction, Ex480/Em540; fluorescence interference (activity change), % at 20 µM, hits read low; 980 tested, under 10 active;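 active = mean activity change at or below -40% when tested at 20 µM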
Apaf-1 act conf: Apaf-1 activators, single-dose retest, confirmation, biochemical, fluorescence, DEVD-Rh110, 20 µM. AID 504617, 2011. activity change, negative = activation, % at 20 µM. hit rate 5% among 980. reconstituted apoptosome caspase-3 activity; active compounds read low. shares compounds with Apaf-1 act;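 active = mean activity change at or below -40%, meaning activation of 40% or more, at 20 µM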
Apaf1 act interf: fluorescence interference of Apaf-1 activator hits, dose response, artefact control for Apaf-1 activator project. shares compounds with Apaf-1 act. fluorescence interference counterscreen, Apaf-1 activator assay. EC50, µM. 55 tested, under 10 active; call rule not given here
Hits are given with their value; i = inactive; nt = not tested or not shown. The list is a sample of the results.

SMILES	Apaf-1 act	Rh110 interf act	Apaf-1 act conf	others
COc1cccc(/C=C2\SC(=S)N(CCCC(=O)N3CCCCC3)C2=O)c1	-137	i	i
COc1ccc(N2CCN(Cc3nc4scc(-c5ccccc5)c4c(=O)[nH]3)CC2)cc1	i	nt	nt
Cn1c(=O)c2c(SCC(=O)NC3CCCC3)nc(CC(C)(C)C)nc2n(C)c1=O	-508	i	i
O=C1NC(c2ccc(-c3ccccc3[N+](=O)[O-])o2)C(C(=O)c2ccc(F)cc2)C(O)(C(F)(F)F)N1 (centres undefined)	i	nt	nt
CCOC(=O)Nc1ccc2c(c1)N(C(=O)OCCN(C)C)c1ccccc1CC2	i	nt	nt
COc1cc(/C=C2/C(=O)N(c3ccc(C(=O)O)cc3)N=C2C)cc(OC)c1O	i	nt	nt
COc1ccc(C(=O)Nc2nc3c(s2)Cc2cc(OC)ccc2-3)cc1	i	nt	nt
Cc1cccc(C(=O)N/N=C/c2ccncc2)c1	-45	i	i
C=C(C)C(=O)Nc1cccc(C2=NOC3(C2)C[C@@H](C(N)=O)N(C(=O)/C=C/CC)C3)c1 (some centres undefined)	-205	i	-114	Apaf1 act interf=i
O=C1C(Cl)=C(N2CCC(C(=O)O)CC2)C(=O)c2ccccc21	i	nt	nt
CCOc1cc(C(=S)N2CCOCC2)ccc1OS(=O)(=O)c1ccc(OC)cc1	-55	i	i
O=C(NCc1nnc(SCC(=O)N2CCCCCC2)o1)c1ccccc1F	-251	i	i
C/C(=N\NC(=O)c1ccc(NS(=O)(=O)c2cccs2)cc1)c1ccc(Cl)cc1	-46	i	i
CC(C)c1ccc(S(=O)(=O)/N=C2/C=CC(=O)c3ccccc32)cc1	i	nt	nt
COc1ccc(C(CNC(=O)COc2c(C)cc(C)cc2C)N2CCOCC2)cc1 (centres undefined)	i	nt	nt
Cc1ccc(-c2csc3nc4c5ccccc5c(NCCCN(C)C)nn4c(=O)c23)cc1	i	nt	nt
CC(=O)N=Cc1c(C)c(C#N)c(=O)n(C)c1O	i	nt	nt
COc1cc(C2NC(=O)NC(C)=C2C(=O)OCC2CCCO2)cc(OC)c1OC (centres undefined)	-359	i	i
C=C(C)C(=O)Nc1cccc(C2=NOC3(C2)C[C@@H](C(N)=O)N(C(=O)c2ccc(OC)cc2)C3)c1 (some centres undefined)	-339.8	nt	nt
COc1ccc(C2(c3ccc(OC)cc3)NC(=O)N(CC(=O)N(C)C)C2=O)cc1	-130.8	nt	nt
CC(=O)OCC1=C(C(=O)O)N2C(=O)C(NC(=O)C(C)Cn3nc(C)c(Cl)c3C)C2SC1 (centres undefined)	-90	i	i
CCCC(=O)OC1CC(C)N(C(=O)c2ccccc2)c2ccc(C)cc21 (centres undefined)	-67	i	i
Cc1cc(N2CCN(C)CC2)ccc1NC(=O)c1ccc(-c2ccc(Cl)cc2)o1	i	nt	nt
Cc1[nH]n(-c2ccccc2)c(=O)c1/C=N/Nc1nncc(-c2ccccc2)n1	i	nt	nt
Nc1cc2nsnc2cc1Br	i	nt	nt
SMILES	Apaf-1 act	Rh110 interf act	Apaf-1 act conf	others
CCOC(=O)C1=C(C)Nc2nc(SCC)nn2C1c1ccc(OC)cc1 (centres undefined)	-56	i	i
Cc1[nH]n(-c2ccccc2)c(=O)c1N=Nc1nccs1	i	nt	nt
C#CCOCCOCCOCCNc1nc(N2CCN(C(=O)CCCCCCCCCCNC(=O)[C@H]([C@@H](C)CC)n3cc(CCCCCN)nn3)CC2)nc(N2CCN(C(=O)CCCCCCCCCCNC(=O)[C@@H]([C@H](C)O)n3cc(C)nn3)CC2)n1	i	nt	nt
CCN1C(=O)C(C(=O)Nc2ccc(OC)cc2)C2CC1(C)Oc1ccccc12 (centres undefined)	-542	i	i
O=C(NCC(F)(F)F)c1ccc(S(=O)(=O)Nc2ccccc2N2CCCC2)cc1	i	nt	nt
O=C(OCC(=O)N1CCCCC1)c1n[nH]c(=O)c2ccccc12	-572	i	i
C#CCOCCOCCOCCNc1nc(N2CCN(C(=O)CCCCCCCCCCNC(=O)Cn3cc(C[C@@H](C)O)nn3)CC2)nc(N2CCN(C(=O)CCCCCCCCCCNC(=O)[C@@H]([C@H](C)CC)n3cc(CCCCCN)nn3)CC2)n1	i	nt	nt
COCc1ccc(C(=O)N2CCCC(Nc3ccc(C(C)C)cc3)C2)o1 (centres undefined)	-107	i	i
O=C(Nc1ccccn1)c1ccc2ccccc2c1O	i	nt	nt
Cc1ccc(S(=O)(=O)NCc2ccccc2)cc1C(=O)N1CCN(c2ccccc2)CC1	i	nt	nt
CSCCC(NC(=O)COc1ccccc1)C(=O)N1CCC(C(N)=O)CC1 (centres undefined)	i	nt	nt
C=CC(=O)Nc1ccc(Nc2nc(NC3CCC(N(C)C)CC3)nc3c2ncn3C(C)C)cc1 (centres undefined)	i	nt	nt
O=C(COc1ccc2c3c(c(=O)oc2c1)CCC3)N1CCN(c2ccc(F)cc2)CC1	i	nt	nt
N#CC(c1nc2ccccc2nc1N1CCCC1)S(=O)(=O)c1ccccc1 (centres undefined)	i	nt	nt
Clc1nc(Nc2ccc(N3CCOCC3)cc2)c2ccccc2n1	-393	i	i
CC1(C)CNc2cc(N)ccc2S1	i	nt	nt
COc1ccc(NS(=O)(=O)c2cccc(C(=O)N3CCCCCCC3)c2)cc1	i	nt	nt
CCOc1ccc(/C=C2\SC(=S)N(CCCC(=O)NCCCN3CCOCC3)C2=O)cc1	i	nt	nt
CCCCCCCCCCn1c2c(c(=N)c3c1CCC3)CCC2	i	nt	nt
O=C(NCCNc1ccc2ccccc2c1)c1cccn2c(=O)c3sccc3nc12	i	nt	nt
CC(C)(C)C1CCC(CN2C(Nc3ccccc3)=NC[C@@H]2Cc2ccccc2)CC1 (some centres undefined)	i	nt	nt
O=C(/C=C/c1ccc(O)c(O)c1)O[C@@H]1C[C@](O)(C(=O)O)C[C@@H](O)[C@H]1O	i	nt	nt
CCCNC(=O)OC[C@H]1O[C@H](CCO/N=C(\C)CCN2CCc3nc(-c4ccccc4)c(-c4ccccc4)cc3C2)C=C[C@@H]1Oc1ccc(OC)cc1	i	nt	nt
C#CCOCCOCCOCCNc1nc(N2CCOCC2)nc(N2CCN(C(=O)CCCCCCCCCCNC(=O)[C@H]([C@@H](C)CC)n3cc(CCCCN=C(N)N)nn3)CC2)n1	i	nt	nt
O=C(c1ccc(S(=O)(=O)N2CCCC2)cc1)N(c1ccccc1)C1C=CS(=O)(=O)C1 (centres undefined)	-56	i	i
SMILES	Apaf-1 act	Rh110 interf act	Apaf-1 act conf	others
COc1cc2c(cc1OC)-c1cc3ccc4c(c3c[n+]1CC2)OCO4	i	nt	nt
COC/C=C/C1=CC2=CC(=O)C(C)(OC(=O)c3cnc4ccccc4n3)C(=O)C2=CN1CC(C)C (centres undefined)	i	nt	nt
CC(C)=NOc1nc(N(C)C)nc(N(C)C)n1	-76	i	i
C#CCOCCOCCOCCNc1nc(N2CCN(C(=O)CCCCCCCCCCNC(=O)[C@H](CCCN=C(N)N)n3cc(C[C@@H](C)CC)nn3)CC2)nc(N2CCN(C(=O)CCCCCCCCCCNC(=O)[C@@H]([C@H](C)CC)n3cc(CCCCCN)nn3)CC2)n1	i	nt	nt
CCCN(C(=O)COC(=O)C12CCC(=O)N1c1ccccc1S2)c1c(N)n(Cc2ccccc2)c(=O)[nH]c1=O (centres undefined)	-50	i	i
Cc1cc(OCc2nn[nH]n2)c2c(C)c(Cc3ccccc3)c(=O)oc2c1	-45	i	i
